Results reported in ChEMBL document CHEMBL1129624, “10-substituted 11-oxygenated (R)-aporphines: synthesis, pharmacology, and modeling of 5-HT1A receptor interactions” (J Med Chem, 1996).

Key:
[1] = target: T1, 5-hydroxytryptamine receptor 1A (Rattus norvegicus, UniProt P19327); assay: In vitro affinity at 5-hydroxytryptamine 1A receptor of rat hippocampus by [3H]8-OH-DPAT displacement.; format: tissue-based
T1 sequence (P19327 whole entry): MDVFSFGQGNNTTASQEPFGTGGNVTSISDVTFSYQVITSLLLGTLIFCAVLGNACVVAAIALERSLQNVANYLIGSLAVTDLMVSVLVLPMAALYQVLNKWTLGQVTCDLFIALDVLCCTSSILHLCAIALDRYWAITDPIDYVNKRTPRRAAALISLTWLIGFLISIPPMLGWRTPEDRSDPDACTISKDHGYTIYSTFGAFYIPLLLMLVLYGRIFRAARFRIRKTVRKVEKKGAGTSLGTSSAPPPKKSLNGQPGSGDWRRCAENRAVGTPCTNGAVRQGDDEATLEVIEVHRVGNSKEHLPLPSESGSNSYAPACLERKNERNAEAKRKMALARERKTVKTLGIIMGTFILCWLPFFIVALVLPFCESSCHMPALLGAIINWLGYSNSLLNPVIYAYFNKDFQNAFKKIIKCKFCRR
Summary of the method: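 Incubation in 50 mM Tris–HCl pH 7.4 containing 2.0 mM CaCl2, 1.0 mM MgCl2, 1.0 mM MnCl2 and 5.7 mM ascorbic acid, 45 min at 37 °C. Nonspecific binding defined with 100 μM 5-HT·HCl. Otherwise run as in an earlier report.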

D(1A) dopamine receptor [2] = target: T2, D(1A) dopamine receptor (Rattus norvegicus, UniProt P18901); assay: In vitro affinity at Dopamine receptor D1 of rat striatum by [3H]SCH-23390 displacement.; format: tissue-based
D(2) dopamine receptor [3] = target: T3, D(2) dopamine receptor (Homo sapiens, UniProt P14416); assay: In vitro affinity at human cloned Dopamine receptor D2A by [3H]-raclopride displacement.
Rattus norvegicus [4] = assay: In vivo effect on 5-hydroxytryptophan (5-HTP) accumulation following decarboxylase inhibition was investigated on striatum of reserpine-pretreated rats.; format: functional
Summary of the method: (§1)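 Rats pretreated with reserpine (5 mg/kg sc) 18–20 h before. Single sc doses of test agent in saline, sometimes with a few drops of glacial HOAc. Decarboxylase then blocked with NSD1015 (117 mg/kg sc). DOPA and 5-HTP measured in dissected brain regions by HPLC with electrochemical detection. Values given as percent of saline controls, n = 2–4. Statistics by one-way ANOVA with Fisher's PLSD.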

Rattus norvegicus [5] = assay: In vivo effect on 5-hydroxytryptophan (5-HTP) accumulation following decarboxylase inhibition was tested on limbic forebrain of reserpine-pretreated rats.; format: functional, Limbic system; summary of the method: as §1
Rattus norvegicus [6] = assay: In vivo effects of single doses on dihydroxyphenylalanine (DOPA) accumulation following decarboxylase inhibition was investigated on limbic forebrain of reserpine-pretreated rats.; format: functional, Limbic system; summary of the method: as §1
Rattus norvegicus [7] = assay: In vivo effects on 5-hydroxytryptophan (5-HTP) accumulation following decarboxylase inhibition was tested on cortex of reserpine-pretreated rats.; format: functional; summary of the method: as §1
Rattus norvegicus [8] = assay: In vivo effects on dihydroxyphenylalanine (DOPA) accumulation following decarboxylase inhibition was tested on cortex of reserpine-pretreated rats; format: functional; summary of the method: as §1
Rattus norvegicus [9] = assay: In vivo effects on dihydroxyphenylalanine (DOPA) accumulation following decarboxylase inhibition was tested on striatum of reserpine-pretreated rats.; format: functional; summary of the method: as §1
D(2) dopamine receptor [10] = target: T3, D(2) dopamine receptor; assay: In vitro affinity at human cloned Dopamine receptor D2A by [3H]raclopride displacement.
D(1A) dopamine receptor [11] = target: T2, D(1A) dopamine receptor; assay: In vitro affinity at Dopamine receptor D1 of rat striatum by [3H]SCH-23,390 displacement.; format: tissue-based
Rattus norvegicus [12] = assay: In vivo effect on dihydroxyphenylalanine (DOPA) accumulation following decarboxylase inhibition was tested on cortex of reserpine-pretreated rats; format: functional; summary of the method: as §1
Rattus norvegicus [13] = assay: In vivo effect on dihydroxyphenylalanine (DOPA) accumulation following decarboxylase inhibition was tested on striatum of reserpine-pretreated rats.; format: functional; summary of the method: as §1

T2 sequence (P18901 whole entry): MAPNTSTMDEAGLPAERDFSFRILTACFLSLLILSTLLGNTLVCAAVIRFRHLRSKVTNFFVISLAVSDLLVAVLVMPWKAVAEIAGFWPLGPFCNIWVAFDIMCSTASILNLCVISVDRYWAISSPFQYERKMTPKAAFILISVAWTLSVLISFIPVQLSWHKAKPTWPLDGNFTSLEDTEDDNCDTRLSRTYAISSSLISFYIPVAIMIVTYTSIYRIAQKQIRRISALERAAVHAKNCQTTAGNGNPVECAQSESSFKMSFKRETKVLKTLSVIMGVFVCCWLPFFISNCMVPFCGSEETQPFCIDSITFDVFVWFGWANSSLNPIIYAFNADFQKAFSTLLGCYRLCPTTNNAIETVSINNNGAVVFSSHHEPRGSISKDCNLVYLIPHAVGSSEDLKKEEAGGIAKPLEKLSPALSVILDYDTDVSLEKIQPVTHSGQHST
T3 sequence (P14416 whole entry): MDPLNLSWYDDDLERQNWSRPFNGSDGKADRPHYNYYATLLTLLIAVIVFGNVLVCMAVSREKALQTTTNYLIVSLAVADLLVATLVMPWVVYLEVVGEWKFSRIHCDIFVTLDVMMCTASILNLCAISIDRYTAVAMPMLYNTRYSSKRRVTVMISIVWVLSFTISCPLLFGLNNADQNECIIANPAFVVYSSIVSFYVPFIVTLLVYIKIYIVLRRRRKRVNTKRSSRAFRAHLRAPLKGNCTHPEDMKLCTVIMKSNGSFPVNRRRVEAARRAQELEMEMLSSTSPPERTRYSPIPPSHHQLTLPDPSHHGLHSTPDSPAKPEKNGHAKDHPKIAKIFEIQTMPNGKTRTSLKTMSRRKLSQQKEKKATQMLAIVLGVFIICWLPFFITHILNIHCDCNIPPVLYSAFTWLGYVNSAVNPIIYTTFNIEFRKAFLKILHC

CCc1ccc2c(c1O)-c1cccc3c1[C@@H](C2)N(C)CC3
Ki [1]: 0.0092 µM | Ki (D(1A) dopamine receptor [2]): 0.782 µM | Ki (D(2) dopamine receptor [3]): 2.05 µM

Cc1ccc2c(c1O)-c1cccc3c1[C@@H](C2)NCC3
Ki [1]: 0.0032 µM | Ki (D(1A) dopamine receptor [2]): 23.8 µM | Ki (D(2) dopamine receptor [3]): > 10 µM | Accumulation (Rattus norvegicus [4]): 47 | Accumulation (Rattus norvegicus [5]): 37 | Accumulation (Rattus norvegicus [6]): 85 | Accumulation (Rattus norvegicus [7]): 40 | Accumulation (Rattus norvegicus [8]): 93 | Accumulation (Rattus norvegicus [9]): 78

COc1c(C)ccc2c1-c1cccc3c1[C@@H](C2)NCC3
Ki [1]: 0.0126 µM | Ki (D(2) dopamine receptor [10]): 4.71 µM | Ki (D(1A) dopamine receptor [11]): > 5 µM

CCCN1CCc2cccc3c2[C@H]1Cc1ccc(C)c(OC)c1-3
Ki [1]: 0.0108 µM | Ki (D(1A) dopamine receptor [2]): > 2 µM | Ki (D(2) dopamine receptor [3]): 0.238 µM

COc1c(-c2ccco2)ccc2c1-c1cccc3c1[C@@H](C2)N(C)CC3
Ki [1]: 0.995 µM | Ki (D(2) dopamine receptor [10]): 0.582 µM | Ki (D(1A) dopamine receptor [11]): 14 µM

COc1c(C)ccc2c1-c1cccc3c1[C@@H](C2)N(Cc1ccccc1)CC3
Ki (D(2) dopamine receptor [10]): > 5 µM | Ki (D(1A) dopamine receptor [11]): > 5 µM

CN1CCc2cccc3c2[C@H]1Cc1ccc(-c2ccccc2)c(O)c1-3
Ki [1]: 1.09 µM | Ki (D(1A) dopamine receptor [2]): 9.4 µM | Ki (D(2) dopamine receptor [3]): > 1 µM

CCCN1CCc2cccc3c2[C@H]1Cc1ccc(C)c(O)c1-3
Ki [1]: 0.0123 µM | Ki (D(1A) dopamine receptor [2]): > 2 µM | Ki (D(2) dopamine receptor [3]): 0.249 µM | Accumulation (Rattus norvegicus [4]): 104 | Accumulation (Rattus norvegicus [5]): 104 | Accumulation (Rattus norvegicus [6]): 81 | Accumulation (Rattus norvegicus [7]): 102 | Accumulation (Rattus norvegicus [8]): 116 | Accumulation (Rattus norvegicus [9]): 72

CCCN1CCc2cccc3c2[C@H]1Cc1ccc(OS(=O)(=O)C(F)(F)F)c(OC)c1-3
Ki [1]: 3.3 µM | Ki (D(1A) dopamine receptor [2]): > 2 µM | Ki (D(2) dopamine receptor [3]): 0.403 µM

COc1c(C(C)=O)ccc2c1-c1cccc3c1[C@@H](C2)N(C)CC3
Ki [1]: 0.15 µM | Ki (D(2) dopamine receptor [10]): 2.98 µM | Ki (D(1A) dopamine receptor [11]): 4.82 µM

CC(=O)c1ccc2c(c1O)-c1cccc3c1[C@@H](C2)N(C)CC3
Ki (D(1A) dopamine receptor [2]): 4.62 µM | Ki (D(2) dopamine receptor [3]): 2.76 µM

CCc1ccc2c(c1OC)-c1cccc3c1[C@@H](C2)N(C)CC3
Ki [1]: 0.0175 µM | Ki (D(1A) dopamine receptor [2]): 1.03 µM | Ki (D(2) dopamine receptor [3]): 0.411 µM

C=Cc1ccc2c(c1OC)-c1cccc3c1[C@@H](C2)N(C)CC3
Ki [1]: 0.108 µM | Ki (D(2) dopamine receptor [10]): 1.75 µM | Ki (D(1A) dopamine receptor [11]): 1.44 µM

COc1c(C)ccc2c1-c1cccc3c1[C@@H](C2)N(C)CC3
Ki [1]: 0.0075 µM | Ki (D(1A) dopamine receptor [2]): 0.393 µM | Ki (D(2) dopamine receptor [3]): 0.248 µM

COc1c(C)ccc2c1-c1cccc3c1[C@@H](C2)N(C(C)C)CC3
Ki [1]: 0.64 µM | Ki (D(1A) dopamine receptor [2]): > 5 µM | Ki (D(2) dopamine receptor [3]): > 1 µM

Cc1ccc2c(c1O)-c1cccc3c1[C@@H](C2)N(Cc1ccccc1)CC3
Ki [1]: 0.772 µM | Ki (D(1A) dopamine receptor [2]): > 5 µM | Ki (D(2) dopamine receptor [3]): > 1 µM

COc1c(OS(=O)(=O)C(F)(F)F)ccc2c1-c1cccc3c1[C@@H](C2)N(C)CC3
Ki [1]: 1.62 µM | Ki (D(1A) dopamine receptor [2]): > 2 µM | Ki (D(2) dopamine receptor [3]): 1.04 µM

Cc1ccc2c(c1O)-c1cccc3c1[C@@H](C2)N(C(C)C)CC3
Ki [1]: 0.241 µM | Ki (D(1A) dopamine receptor [2]): > 10 µM | Ki (D(2) dopamine receptor [3]): > 1 µM

Cc1ccc2c(c1O)-c1cccc3c1[C@@H](C2)N(C)CC3
Accumulation (Rattus norvegicus [4]): 70 | Accumulation (Rattus norvegicus [5]): 58 | Accumulation (Rattus norvegicus [12]): 100 | Accumulation (Rattus norvegicus [13]): 90 | Accumulation (Rattus norvegicus [6]): 84 | Accumulation (Rattus norvegicus [7]): 72
